Results reported in ChEMBL document CHEMBL1687796, “Synthesis and spectrum of the neoglycoside ACHN-490” (2010).
In brackets after ≈: the same amount, converted by molar mass.

How the values were obtained:
[1] = tested on: Klebsiella pneumoniae; assay: Antibacterial activity against aminoglycoside-resistant Klebsiella pneumoniae expressing AAC(3)-1 by broth microdilution method; assay type: functional
In short: (§1)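 Clinical aminoglycoside-resistant isolates were each carrying a single aminoglycoside-modifying enzyme. […] MICs were determined by CLSI broth microdilution.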

[2] = tested on: Escherichia coli; assay: Antibacterial activity against Escherichia coli ATCC 25922 by broth microdilution method; assay type: functional
In short: (§2)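 MICs were measured by broth microdilution following CLSI guidance. The strains formed a 25-strain screening panel with diverse aminoglycoside resistance mechanisms. The panel included Gram-negative and S. aureus strains carrying key aminoglycoside-modifying enzymes, strains with altered permeability or efflux, and an armA ribosomal methyltransferase strain.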

[3] = tested on: Serratia marcescens; assay: Antibacterial activity against aminoglycoside-resistant Serratia marcescens expressing AAC(6')-1 by broth microdilution method; assay type: functional; in short: as §1
[4] = tested on: Escherichia coli; assay: Antibacterial activity against aminoglycoside-resistant Escherichia coli expressing armA methylase by broth microdilution method; assay type: functional; in short: as §2
[5] = tested on: Pseudomonas aeruginosa; assay: Antibacterial activity against efflux pump deficient Pseudomonas aeruginosa by broth microdilution method; assay type: functional
[6] = tested on: Staphylococcus aureus; assay: microbe, parasite or virus in culture; settings: ATCC 29213
[7] = tested on: Acinetobacter sp.; assay: Antibacterial activity against Acinetobacter spp. by broth microdilution method; assay type: functional
In short: (§3)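 MICs were determined by CLSI broth microdilution against clinical isolate panels that included aminoglycoside-resistant isolates. […] MIC90 was derived per group and not calculated when n was <10. Imipenem, ceftobiprole, ciprofloxacin and tigecycline MICs were also determined for the resistant isolates.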

[8] = tested on: Enterobacter cloacae; assay: Antibacterial activity against aminoglycoside-resistant Enterobacter cloacae expressing AAC(6')-1 by broth microdilution method; assay type: functional; in short: as §1
[9] = tested on: Pseudomonas aeruginosa; assay: Antibacterial activity against Pseudomonas aeruginosa expressing ANT(4')-2 by broth microdilution method; assay type: functional; in short: as §2
[10] = tested on: Pseudomonas aeruginosa; assay: Antibacterial activity against Pseudomonas aeruginosa by broth microdilution method; assay type: functional; in short: as §3
[11] = tested on: Escherichia coli; assay: Antibacterial activity against aminoglycoside-resistant Escherichia coli expressing AAC(3)-IVa by broth microdilution method
[12] = tested on: Pseudomonas aeruginosa; assay: Antibacterial activity against wild type Pseudomonas aeruginosa expressing efflux pump by broth microdilution method; assay type: functional
In short: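 MIC was determined by CLSI broth microdilution, read in μg/ml. The strain came from a 25-strain screening panel with diverse aminoglycoside resistance mechanisms. The panel included strains with changes in permeability or efflux, key aminoglycoside-modifying enzymes and an armA methyltransferase strain.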

[13] = tested on: Serratia sp.; assay: Antibacterial activity against Serratia spp. by broth microdilution method; assay type: functional; settings: Serratia sp. (in: enterobacteria); in short: as §3
[14] = tested on: Citrobacter; assay: Antibacterial activity against Citrobacter spp. by broth microdilution method; assay type: functional; in short: as §3
[15] = tested on: Klebsiella pneumoniae; assay: Antibacterial activity against aminoglycoside-resistant Klebsiella pneumoniae expressing AAC(6')-1 by broth microdilution method; assay type: functional; in short: as §1
[16] = tested on: Pseudomonas aeruginosa; assay: Antibacterial activity against aminoglycoside-resistant Pseudomonas aeruginosa expressing ANT(2'')-1 by broth microdilution method; assay type: functional; in short: as §1
[17] = tested on: Klebsiella oxytoca; assay: Antibacterial activity against aminoglycoside-resistant Klebsiella oxytoca expressing AAC(6')-1 by broth microdilution method; assay type: functional; in short: as §1
[18] = tested on: Klebsiella pneumoniae; assay: Antibacterial activity against aminoglycoside-resistant Klebsiella pneumoniae expressing ANT(2'')-I by broth microdilution method
[19] = tested on: Staphylococcus aureus; assay: microbe, parasite or virus in culture
[20] = tested on: Staphylococcus aureus; assay: Antibacterial activity against aminoglycoside-resistant Staphylococcus aureus expressing ANT(4',4'')-2 by broth microdilution method; assay type: functional; in short: as §1
[21] = tested on: Enterobacter sp.; assay: Antibacterial activity against Enterobacter spp. by broth microdilution method; assay type: functional; in short: as §3
[22] = tested on: Klebsiella sp.; assay: Antibacterial activity against Klebsiella spp. by broth microdilution method; assay type: functional; in short: as §3
[23] = tested on: Acinetobacter baumannii; assay: Antibacterial activity against aminoglycoside-resistant Acinetobacter baumannii expressing ANT(2'')-1 by broth microdilution method; assay type: functional; in short: as §1
[24] = tested on: Staphylococcus epidermidis; assay: Antibacterial activity against aminoglycoside-resistant Staphylococcus epidermidis expressing APH(2'') + AAC(6')-1 by broth microdilution method; assay type: functional; in short: as §1
[25] = tested on: Serratia liquefaciens; assay: Antibacterial activity against aminoglycoside-resistant Serratia liquefaciens expressing AAC(3)-2 by broth microdilution method; assay type: functional; in short: as §1
[26] = tested on: Enterobacter cloacae; assay: Antibacterial activity against aminoglycoside-resistant Enterobacter cloacae expressing AAC(3)-2 by broth microdilution method; assay type: functional; in short: as §1
[27] = tested on: Acinetobacter calcoaceticus; assay: Antibacterial activity against aminoglycoside-resistant Acinetobacter calcoaceticus expressing AAC(6')-1 by broth microdilution method; assay type: functional; in short: as §1
[28] = tested on: Staphylococcus epidermidis; assay: Antibacterial activity against aminoglycoside-resistant Staphylococcus epidermidis expressing ANT(4',4'')-2 by broth microdilution method; assay type: functional; in short: as §1
[29] = tested on: Acinetobacter baumannii; assay: Antibacterial activity against Acinetobacter baumannii ATCC 19606 by broth microdilution method; assay type: functional; settings: ATCC 19606 = CIP 70.34 = JCM 6841; in short: as §2
[30] = tested on: Klebsiella pneumoniae; assay: Antibacterial activity against aminoglycoside-resistant Klebsiella pneumoniae expressing AAC(3)-2 by broth microdilution method; assay type: functional; in short: as §1
[31] = tested on: Staphylococcus aureus; assay: Antibacterial activity against aminoglycoside-resistant Staphylococcus aureus expressing APH(2'') + AAC(6') by broth microdilution method; assay type: functional; in short: as §2
[32] = tested on: Serratia marcescens; assay: Antibacterial activity against aminoglycoside-resistant Serratia marcescens expressing ANT(2'')-I by broth microdilution method
[33] = tested on: Pseudomonas aeruginosa; assay: Antibacterial activity against Pseudomonas aeruginosa expressing AAC(6')-2 by broth microdilution method; assay type: functional
[34] = tested on: Pseudomonas aeruginosa; assay: Antibacterial activity against Pseudomonas aeruginosa expressing AAC(3)-1 by broth microdilution method; assay type: functional
[35] = tested on: Escherichia coli; assay: Antibacterial activity against aminoglycoside-resistant Escherichia coli expressing ANT(6')-1 by broth microdilution method; assay type: functional; in short: as §1
[36] = tested on: Staphylococcus aureus; assay: microbe, parasite or virus in culture; remark: listed apart in the source
[37] = tested on: Klebsiella aerogenes; assay: Antibacterial activity against aminoglycoside-resistant Enterobacter aerogenes expressing AAC(6')-1 by broth microdilution method; assay type: functional; in short: as §1
[38] = tested on: Acinetobacter baumannii; assay: Antibacterial activity against aminoglycoside-resistant Acinetobacter baumannii expressing APH(3')-6 by broth microdilution method; assay type: functional; in short: as §1
[39] = tested on: Pluralibacter gergoviae; assay: Antibacterial activity against aminoglycoside-resistant Enterobacter gergoviae expressing ANT(2'')-I by broth microdilution method
[40] = tested on: Escherichia coli; assay: Antibacterial activity against aminoglycoside-resistant Escherichia coli expressing AAC(6')-1 by broth microdilution method; assay type: functional; in short: as §1
[41] = tested on: Escherichia coli; assay: Antibacterial activity against aminoglycoside-resistant Escherichia coli expressing APH(3')-1b by broth microdilution method
[42] = tested on: Klebsiella pneumoniae; assay: Antibacterial activity against aminoglycoside-resistant Klebsiella pneumoniae expressing AAC(3)-4 by broth microdilution method; assay type: functional; in short: as §1
[43] = tested on: Serratia marcescens; assay: Antibacterial activity against aminoglycoside-resistant Serratia marcescens expressing ANT(2''), AAC(6') by broth microdilution method; assay type: functional; in short: as §2
[44] = tested on: Acinetobacter; assay: Antibacterial activity against aminoglycoside-resistant Acinetobacter spp. expressing APH(3')-6 by broth microdilution method; assay type: functional; in short: as §1
[45] = tested on: Escherichia coli; assay: Antibacterial activity against aminoglycoside-resistant Escherichia coli expressing AAC(3)-4 by broth microdilution method; assay type: functional; in short: as §1
[46] = tested on: Klebsiella pneumoniae; assay: Antibacterial activity against Klebsiella pneumoniae ATCC 10031 by broth microdilution method; assay type: functional; in short: as §2

NCC[C@H](O)C(=O)N[C@@H]1C[C@H](N)[C@@H](O[C@H]2O[C@H](CN)[C@@H](O)[C@H](O)[C@H]2O)[C@H](O)[C@H]1O[C@H]1O[C@H](CO)[C@@H](O)[C@H](N)[C@H]1O [AMIKACIN] was tested, and the MIC [1] was 4 µg/mL (≈ 6.83 µM), the MIC [2] was 2 µg/mL (≈ 3.42 µM) and the MIC [3] was 30 µg/mL (≈ 51.2 µM). The MIC [4] was > 64 µg/mL, the MIC [5] was 0.5 µg/mL (≈ 0.854 µM) and the MIC [6] was 4 µg/mL (≈ 6.83 µM). For the same compound, the MIC50 [7] was > 64 µg/mL, the MIC90 [7] was > 64 µg/mL and the MIC [8] was 30 µg/mL (≈ 51.2 µM). The MIC [9] was 32 µg/mL (≈ 54.6 µM), the MIC50 [10] was 16 µg/mL (≈ 27.3 µM) and the MIC90 [10] was > 64 µg/mL. The MIC [11] was 4 µg/mL (≈ 6.83 µM), the MIC [12] was 4 µg/mL (≈ 6.83 µM) and the MIC50 [13] was 8 µg/mL (≈ 13.7 µM). The MIC50 [14] was 32 µg/mL (≈ 54.6 µM), the MIC [15] was 30 µg/mL (≈ 51.2 µM) and the MIC [16] was 8 µg/mL (≈ 13.7 µM). The MIC [17] was 30 µg/mL (≈ 51.2 µM), the MIC [18] was 2 µg/mL (≈ 3.42 µM) and the MIC [19] was 2 µg/mL (≈ 3.42 µM). The MIC [20] was 13 µg/mL (≈ 22.2 µM), the MIC50 [21] was 8 µg/mL (≈ 13.7 µM) and the MIC90 [21] was 64 µg/mL (≈ 109 µM). For the same compound, the MIC50 [22] was 32 µg/mL (≈ 54.6 µM), the MIC90 [22] was > 64 µg/mL and the MIC [23] was 16 µg/mL (≈ 27.3 µM). It also gave an MIC [24] of 18 µg/mL, an MIC [25] of 4 µg/mL (≈ 6.83 µM) and an MIC [26] of 4 µg/mL (≈ 6.83 µM). For the same compound, the MIC [27] was 32 µg/mL (≈ 54.6 µM), the MIC [28] was 13 µg/mL (≈ 22.2 µM) and the MIC [29] was 16 µg/mL (≈ 27.3 µM). For the same compound, the MIC [30] was 4 µg/mL (≈ 6.83 µM), the MIC [31] was 64 µg/mL and the MIC [32] was 2 µg/mL (≈ 3.42 µM). The MIC [33] was 4 µg/mL (≈ 6.83 µM), the MIC [34] was 4 µg/mL (≈ 6.83 µM) and the MIC [35] was 32 µg/mL (≈ 54.6 µM). For the same compound, the MIC [36] was > 64 µg/mL, the MIC [37] was 30 µg/mL (≈ 51.2 µM) and the MIC [38] was > 64 µg/mL. For the same compound, the MIC [39] was 2 µg/mL (≈ 3.42 µM), the MIC [40] was 30 µg/mL (≈ 51.2 µM) and the MIC [41] was 0.5 µg/mL (≈ 0.854 µM). The MIC [42] was 2 µg/mL (≈ 3.42 µM), the MIC [43] was 8 µg/mL (≈ 13.7 µM) and the MIC [44] was > 64 µg/mL. It also gave an MIC [45] of 2 µg/mL (≈ 3.42 µM) and an MIC [46] of 0.5 µg/mL (≈ 0.854 µM).
